This is an account of results in PMC4479701 (mBio, 2015).

The test system of one series is Candida spp. Description: In vitro susceptibility. The format is cell-based. The settings on record: most Candida spp. examined. In short, it runs like this:
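Inoculum prepared per CLSI M27-A3. Plates incubated at 37°C with 5% CO2 for 24 to 96 h. MIC was the lowest concentration inhibiting 50% of growth versus the drug-free control. Minimum fungicidal concentration was also measured: serial dilutions from wells were plated on YPD agar, and MFC was the lowest concentration yielding three or fewer colonies (99% of inoculum killed).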

For series [1], the system named is C. neoformans. Description: Synergism assay. The class given is cell-based.
For series [2], the system named is C. neoformans cells. Description: In vitro passages, development of resistance. The class given is cell-based. The settings on record: 15 days of in vitro passages (120 generations), 10^6 cells/ml; data not shown.
Series [3] deals with GlcCer synthesis in C. neoformans. Description: In vivo labeling with [3H]palmitate, TLC of GlcCer. To be noted: [3H]palmitate labeling. The class given is cell-based.
Series [4] has as its system GlcCer synthesis in J774.16 cells. The experiment in a line: Labeling of mammalian cells with [3H]palmitate, TLC of GlcCer. The format is cell-based, murine. The settings on record: [3H]palmitate labeling, 6 h. A digest of the protocol: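 J774.16 macrophages (5 × 10^6 cells/ml) adhered for 14 h in six-well plates. They were exposed for 4 h to test compound at the concentrations used for the fungal labeling, then given 30 µCi/ml [3H]palmitic acid for a further 2 h.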

In series [5] the test system is C. neoformans cells. Description: In vitro killing assay. The class given is cell-based. In short, it runs like this:
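An overnight C. neoformans culture was washed in PBS and resuspended in HEPES-buffered YNB, pH 7.4. 2 × 10^4 cells were exposed to 1, 2 or 4 µg/ml test compound in 10 ml (0.4% DMSO final), at 37°C, 5% CO2, on a rotary shaker at 200 rpm. Aliquots taken at time points were diluted, plated on YPD, incubated 72 h at 30°C, and CFU counted.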

A short description of a further series: In vitro toxicity. The class given is cell-based, murine. The settings on record: mouse, J774.16 macrophage cells. A digest of the protocol: (§1)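 J774.16 murine macrophages were kept in DMEM with 10% FBS and 1% pen-strep, and used until passage eight. At passage 7, 10^5 cells/well were allowed to adhere for 14 h. Test compound was then added at 0.1 to 100 µg/ml, with drug-free wells as controls. Incubation at 37°C, 5% CO2.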

A further series has as its system J774 cells. The experiment in a line: In vitro toxicity. The class given is cell-based, murine. A digest of the protocol: as §1
For series [6], the system named is C. neoformans. The experiment in a line: Mouse model of cryptococcosis, intranasal infection. The settings on record: 1.2 mg/kg/day i.p. The class given is in vivo, mouse (CBA/J). A digest of the protocol: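 Mice (10 per group) were infected by nasal inoculation of 20 µl containing 5 × 10^5 C. neoformans. Test compound was given i.p. at 1.2 mg/kg/day in 100 µl PBS with 0.4% DMSO, starting 2 h after inoculation. Survival followed up to 60 days. Organs of survivors were homogenized in 10 ml PBS, diluted serially 1:10, plated on YPD, and incubated at 30°C for 72 h for CFU.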

In series [7] the test system is C. neoformans. The experiment in a line: Mouse model of cryptococcosis, intravenous infection. The format is in vivo, mouse (CBA/J). The settings on record: 8 mice per group, vehicle 7.0 ± 1.1.
Series [8] has as its system P. murina. Description: Murine pneumocystosis, corticosteroid-immunosuppressed. The format is in vivo, mouse (C3H/HeN). To be noted: mice immunosuppressed with corticosteroids. A digest of the protocol:
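Corticosteroid-immunosuppressed mice were infected with P. murina by cohousing with seed mice for 2 weeks. […] Treatment lasted 13 days. Lung homogenate slides were stained with Diff-Quik for trophic forms and cresyl echt violet for asci.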

Series [9] relates to P. murina. The experiment in a line: Murine pneumocystosis, CD4-depleted. The class given is in vivo, mouse (C3H/HeN). To be noted: 1.25 mg/kg/day. A digest of the protocol:
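Twelve mice were CD4-depleted with 300 µg GK 1.5 antibody i.p. on days 1, 3 and 7. They were infected by exposure to P. murina-infected mice, then given 100 µg GK 1.5 i.p. weekly for 6 weeks. Treatment followed at 1.25 or 12.5 mg/kg/day for 14 days, with GK 1.5 continued; controls received vehicle.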

A further series has as its system C. albicans SC 5314. Description: Mouse model of invasive candidiasis. The class given is in vivo, mouse (CBA/J). To be noted: after 21 days of infection; 1.2 mg/kg/day i.p.; 8 mice per group. In short, it runs like this: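 Female CBA/J mice, 8 weeks old (8 per group), were infected i.v. with 100 µl containing 10^5 C. albicans SC-5314. Test compound was given i.p. at 1.2 mg/kg/day in 100 µl PBS with 0.4% DMSO immediately after inoculation; untreated mice received vehicle. Survival was monitored. Organs of survivors were homogenized in 10 ml PBS, diluted tenfold, and plated on YPD at 30°C for 72 h for CFU.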

Series [10] in a line: In vivo toxicity, blood work. Details: species or system mouse (CBA/J). In short, it runs like this: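 Female CBA/J mice, 4 weeks old: five received 1.2 mg/kg/day test compound for 60 days, and three controls received a daily solvent injection. On day 60, blood was collected into one K2EDTA tube and one plain tube allowed to clot.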
The subject of series [11] is sphingolipids of C. neoformans. The experiment in a line: Sphingolipid profiling by TLC and LC-MS. The class given is cell-based. To be noted: LC-MS; D0 data not shown.
The subject of series [12] is C. neoformans. Description: Transmission electron microscopy, intracellular vesicles. The format is cell-based. To be noted: 4 µg/ml, 6 h; untreated 0.33 ± 0.36.
In a further series the test system is Cryptococcus neoformans. The experiment in a line: In vitro susceptibility testing. The settings on record: Cryptococcus neoformans. The class given is cell-based.

Values after ≈ are worked out from the molar mass of the structure shown. A value given as a limit tells only on which side of the number the result lay.

Usually EC50 stands for the concentration needed to bring the measured effect to its halfway point. A high value points to a need for much substance. In the case of `O=C(NN=Cc1ccc(O)c(Br)c1)c1cccc(Br)c1` [D0, 3-bromo-N′-(3-bromo-4-hydroxybenzylidene) benzohydrazide], the in vitro susceptibility result in the series with Candida spp. is “resistant”. Also, the interaction category result in the series with C. neoformans [1] (combined with caspofungin) is “additive (additive effect, FIC = 1)”; with C. neoformans [1] (combined with fluconazole), “highly synergistic”; in the series with C. neoformans [1] (combined with tunicamycin), “additive (additive effect, FIC = 1)”. In addition, in the series with C. neoformans cells [2], the development of resistance result is given as “did not develop resistance”. In addition, the “synthesis of GlcCer” value in series [3] is reported as “significantly inhibited”. In series [4], the “synthesis of mammalian GlcCer or other sphingolipids” value is “no significant changes”. Besides, the type of killing result with C. neoformans cells [5] (time-kill assay, 37°C, 5% CO2, pH 7.4) is given as “time-dependent killing”. Further, the dead cells in the series with C. neoformans cells [5] (within 24 h) came to 100%. In addition, the EC50 at 48 h in “In vitro toxicity” stood at 50 µg/mL (≈ 126 µM). This compound registered an EC50/MIC80 selectivity index with J774 cells (J774 EC50 versus MIC) above 100. In the series on J774 cells (macrophage cell line), the “selectivity index (EC50/MIC ratio)” value was above 50. Further, the “brain tissue burden (CFU)” value in the series on C. neoformans [6] was “eradication of fungal cells”. In addition, in the series on C. neoformans [6], the “lung tissue burden (CFU)” value is “decrease of fungal load”. The “mice surviving C. neoformans infection” value in the series on C. neoformans [6] (up to 60 days, 10 mice per group) was 70%. Moreover, the “survival, days postinfection” value in the series with C. neoformans [7] (1.2 mg/kg/day i.p.) stood at 10.5 ± 4.2 days. In addition, the toxicity result was “some toxicity” with P. murina [8] and “no apparent signs of toxicity” in the series with P. murina [9]. The survival entry in the series on P. murina [9] is “significantly improved survival”. This compound yielded a mice still alive in the series on C. albicans SC 5314 of 75%. Further, the “all other blood parameters for liver and kidney function” value in series [10] (after 60 days of treatment) is recorded as “normal”. Further, the tolerability in animals entry in [10] (mouse, in vivo) is listed as “well tolerated”. Further, the “levels of C18 hydroxyceramide and its desaturated and methylated forms” value in series [11] is listed as “decreased”. In addition, in the series on C. neoformans [12], the “numbers of vesicles per square micrometer of cell surface area” value came to 0.93 ± 0.54.

For the compound `C[C@@H]1[C@H](O)[C@@H](C)/C=C/C=C/C=C/C=C/C=C/C=C/C=C/[C@H](O[C@@H]2O[C@H](C)[C@@H](O)[C@H](N)[C@@H]2O)C[C@@H]2O[C@](O)(C[C@@H](O)C[C@@H](O)[C@H](O)CC[C@@H](O)C[C@@H](O)CC(=O)O[C@H]1C)C[C@H](O)[C@H]2C(=O)O` [amphotericin B, reference compound], the “survival, days postinfection” value in the series on C. neoformans [7] (1.2 mg/kg/day i.p.) is reported as 23.5 ± 6.5 days.

A word on the MIC: it is the lowest concentration found to suppress growth. In the series with Cryptococcus neoformans, `OC(Cn1cncn1)(Cn1cncn1)c1ccc(F)cc1F` [fluconazole, reference compound] registered an MIC above 64 µg/mL. Further, the “survival, days postinfection” value in the series on C. neoformans [7] (10 mg/kg/day i.p.) is given as 10 ± 2 days.
